This is a sample that favours compounds with a hit; in the whole collection about 3.8% have one here.
hERG protect – hERG (human) protection from proarrhythmic block. CHO-hERG, FluxOR thallium flux, dofetilide IC70 present. activation (rescue from dofetilide block), less the hit threshold, % at 10 µM. actives 0.51% (n = 310,000). AID 1511;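 active = activation above the mean of controls blocked by dofetilide plus 5 SD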;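 note: thallium influx through hERG after potassium depolarization seen as dye fluorescence rise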
KCNQ1 pot – potentiators or activators of human KCNQ1 potassium channel | P51787 | CHO-K1 KCNQ1, thallium flux FluxOR fluorescence; active compounds read high | B-score at 10 µM | actives 0.35% (n = 310,000) | AID 2648;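 active = fluorescence ratio B-score, a plate-corrected score, at least three library SD, with initial intensity B-score within 5 SD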
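assay system = CHO-K1 cells stably expressing KCNQ1 | medium = assay buffer, equal DMSO in all wells | timing = 37 °C overnight plating, 90-min dark dye load, 20-min compound pretreatment | measured by = kinetic FluxOR thallium fluorescence, 10-s 1-Hz baseline, 110-s post-stimulus read | measure = fluorescence change relative to baseline, converted to B score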
KCNQ1 block – human KCNQ1 channel inhibition; B-score at 10 µM; CHO-K1 KCNQ1, FluxOR thallium flux fluorescence; active compounds read high; actives 1.3% (n = 310,000); P51787;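 active = compounds whose thallium flux B-score, printed positive for inhibition, exceeds three library SD while starting fluorescence stays within three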;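 note: channel opened by potassium depolarization with thallium stimulus after 20 min compound exposure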
KCNK3 block – human KCNK3 channel inhibition, primary screen; O14649; CHO-KCNK3 thallium flux, FluxOR fluorescence; active compounds read low; B-score at 10 µM; actives 0.84% (n = 340,000); AID 602410;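 active = B-score under library mean minus 4 SD, starting fluorescence ratio at most library mean plus 5 SD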;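 note: more negative B-score means stronger inhibition of thallium flux through KCNK3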
Target sequence (O14649 whole entry, looked up): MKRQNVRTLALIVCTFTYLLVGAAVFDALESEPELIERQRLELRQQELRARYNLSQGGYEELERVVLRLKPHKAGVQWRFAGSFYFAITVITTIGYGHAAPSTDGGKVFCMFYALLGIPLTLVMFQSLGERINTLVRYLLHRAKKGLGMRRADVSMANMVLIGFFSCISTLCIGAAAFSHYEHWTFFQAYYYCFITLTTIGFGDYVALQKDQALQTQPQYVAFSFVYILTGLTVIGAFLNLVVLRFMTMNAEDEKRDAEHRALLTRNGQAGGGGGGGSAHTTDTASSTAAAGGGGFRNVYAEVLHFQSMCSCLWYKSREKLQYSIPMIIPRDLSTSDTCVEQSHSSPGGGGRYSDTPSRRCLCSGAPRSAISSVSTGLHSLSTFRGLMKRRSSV
Kir21 block – Kir2.1 (mouse) channel inhibition; P35561; HEK293-Kir2.1, FluxOR thallium flux fluorescence; active compounds read low; B-score at 10 µM; actives 0.85% (n = 310,000);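 active = fluorescence ratio B-score at or below minus 3 SD of library scores, with starting-brightness B-score within 2 SD, cut at about -4.2 in these data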;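 note: channel flux triggered by added potassium and thallium sulfate stimulus; B-score of peak minus minimum fluorescence over baseline after thallium stimulus; more negative B-score means stronger Kir2.1 block with less thallium influx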
KCNK9 block – inhibitors of human KCNK9 two-pore domain potassium channel. actives 1.2% (n = 310,000). HEK293 KCNK9, FluxOR thallium flux fluorescence; active compounds read low. B-score at 10 µM;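 active = ratio B-score over 3 SD below the library mean, with starting fluorescence within 5 SD of its mean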;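 note: negative B-score means less thallium flux so channel inhibition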
Target sequence (Q9NPC2 whole entry, looked up, the tested form may be a part): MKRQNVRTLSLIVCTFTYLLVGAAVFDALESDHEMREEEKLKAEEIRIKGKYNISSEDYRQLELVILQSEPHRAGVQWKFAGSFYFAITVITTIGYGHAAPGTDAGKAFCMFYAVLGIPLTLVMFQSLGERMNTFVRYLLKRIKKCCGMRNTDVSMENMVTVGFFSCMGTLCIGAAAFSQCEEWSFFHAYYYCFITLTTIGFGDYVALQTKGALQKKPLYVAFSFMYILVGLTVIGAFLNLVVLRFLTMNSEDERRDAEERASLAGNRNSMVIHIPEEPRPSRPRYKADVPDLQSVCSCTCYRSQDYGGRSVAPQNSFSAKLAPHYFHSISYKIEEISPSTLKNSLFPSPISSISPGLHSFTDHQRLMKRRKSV
KCNK9 inh conf – human KCNK9 inhibitor confirmation | shares compounds with KCNK9 block | HEK293 KCNK9 cells, FluxOR thallium flux fluorescence | inhibition, % at 10 µM | actives 43% (n = 4,900);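 active = thallium signal inhibited by more than 5 SD of the compound-free buffer control wells, on both duplicate plates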
Kir21 sel – selectivity of KCNK9 modulators against mouse Kir2.1; actives 4% (n = 4,900); AID 492993; shares compounds with KCNK9 block; Kir2.1 cells, FluxOR thallium flux fluorescence; inhibition, % at 10 µM;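 active = thallium signal drop more than 5 SD beyond the mean of the no-compound control wells, seen in both duplicate plates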;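 note: signal is fluorescence rise after thallium addition divided by baseline fluorescence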
HEK293 Tl ctr – non-induced cell nonspecific activity of KCNK9 modulators; inhibition, % at 10 µM; non-induced KCNK9-HEK293, FluxOR thallium flux; actives 40% (n = 4,900); AID 492997; shares compounds with KCNK9 block;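 active = thallium signal drop beyond 5 SD of the untreated control mean, on both duplicate plates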
Of the large screens only hits and unclear results are named; the others gave an inactive call (follow-up assays come after a bar, where shown).

CN(C)c1ccc(C=c2c3ccccc3n3c2c2ccccc2[n+]3C)cc1	none (no result: hERG protect, KCNQ1 pot, KCNQ1 block, Kir21 block, KCNK9 block)
COc1ccc(OC)c(C(c2nnnn2C2CCCC2)N2CCN(c3ccccc3)CC2)c1 (configuration not stated)	KCNK9 block -8.6 | KCNK9 inh conf 58% | Kir21 sel inactive | HEK293 Tl ctr 43%
O=C(Cc1ccccc1)N/N=C/c1cc(Br)cc(Br)c1O	none
Cc1ccccc1CN1CCN(c2nc3ccccc3s2)CC1	none | KCNK9 inh conf inactive | Kir21 sel inactive | HEK293 Tl ctr 34.0%
CC1CCCN(C(=O)c2cc(F)c(F)cc2Cl)C1 (configuration not stated)	none
C#CCNC(=O)C1=C[C@@H](c2cn(C(C)=O)c3ccccc23)C[C@@H](OCc2ccc(CO)cc2)O1	none
COc1cccc(N2CCN(C(=O)c3cc(-c4ccc(F)cc4)[nH]c3C)CC2)c1	none
CC(=O)c1ccc(NC(=O)C(C)OC(=O)c2cccc(-n3cnnn3)c2)cc1 (configuration not stated)	none
Cc1cccc(N2CCN(C(=S)c3ccc(-c4ccccc4[N+](=O)[O-])o3)CC2)c1	none | KCNK9 inh conf inactive | Kir21 sel inactive | HEK293 Tl ctr inactive
C=CCOC(=O)C1=C[C@@H](c2csc3ccccc23)C[C@@H](OCCCCO)O1	none
Cc1ccc(SCCNC(=O)/C=C/c2cccc([N+](=O)[O-])c2)cc1	none | KCNK9 inh conf inactive | Kir21 sel inactive | HEK293 Tl ctr inactive
Cc1ccc(NC(=O)c2cc(-c3ccccc3)nn2-c2ccccc2)cc1	none | KCNK9 inh conf inactive | Kir21 sel inactive | HEK293 Tl ctr inactive
SC(COCc1ccccc1)CN1CCN(Cc2ccc3c(c2)OCO3)CC1 (configuration not stated)	none | KCNK9 inh conf inactive | Kir21 sel inactive | HEK293 Tl ctr inactive
CCOCCCNC(=S)N1CCCN(c2nc3cc(C)c(C)cc3cc2C#N)CC1	none | KCNK9 inh conf inactive | Kir21 sel inactive | HEK293 Tl ctr inactive
Cc1ccc(N(CC(=O)Nc2ccc(C)cc2C)S(=O)(=O)N2CCCC2)cc1	none
COc1ccccc1C(=O)N1c2ccccc2Sc2ccccc21	KCNK9 block -13.6 | KCNK9 inh conf 54.0% | Kir21 sel inactive | HEK293 Tl ctr 42.0%
COc1ccc(CNc2cccc(C)n2)c(O)c1	none
Clc1ccc(CNC2CCCC2)c(Cl)c1	none
CCOC(=O)CSc1nc2c(sc(=S)n2-c2ccccc2OC)c(=O)n1-c1ccccc1OC	KCNK9 block -10 | KCNK9 inh conf inactive | Kir21 sel inactive | HEK293 Tl ctr 31%
O=C(O)CC(=O)Nc1cc(Cl)ccc1O	none
CCN(CC)S(=O)(=O)c1cccc(NC(=O)CCSc2ccc(Cl)cc2)c1	none | KCNK9 inh conf inactive | Kir21 sel inactive | HEK293 Tl ctr inactive
O=C(c1cc2sccc2n1Cc1ccc(F)cc1)N1CCCc2ccccc21	KCNK9 block -10 | KCNK9 inh conf 51% | Kir21 sel inactive | HEK293 Tl ctr 37%
COc1ccccc1N1CCN(/N=C/C=C/c2ccccc2[N+](=O)[O-])CC1	none | KCNK9 inh conf inactive | Kir21 sel inactive | HEK293 Tl ctr inactive
COCCCNc1nc2ccccc2nc1NS(=O)(=O)c1cc(Cl)ccc1Cl	none
COC(=O)c1sc(-c2cccs2)cc1N	none
CS(=O)(=O)N1CCN(Cc2ccccc2C(F)(F)F)CC1	none
O=C(NCCSCc1c(F)cccc1Cl)Nc1ccccc1	none
O=C(O)/C=C\C(=O)Nc1ccc(N2CCN(c3ccc(Cl)c(Cl)c3)CC2)cc1	none | KCNK9 inh conf inactive | Kir21 sel inactive | HEK293 Tl ctr inactive
COC(=O)c1ccccc1NC(=O)CCC(=O)N1CC(C)Oc2ccc(C)cc21 (configuration not stated)	none | KCNK9 inh conf inactive | Kir21 sel inactive | HEK293 Tl ctr inactive
O=C(c1cc2nc(-c3ccccc3)cc(C(F)(F)F)n2n1)N1CCOCC1	none
O=C(N/N=C\c1cccc(Cl)c1)c1ccc(Cn2cc(Br)c([N+](=O)[O-])n2)o1	KCNK9 block -16.4 | KCNK9 inh conf 67.5% | Kir21 sel inactive | HEK293 Tl ctr 32.0%
COC(=O)C1=C(C)N(Cc2ccccc2)C(=NCc2ccc(OC)cc2)N[C@H]1c1ccccc1	none (no result: hERG protect, KCNQ1 pot, KCNQ1 block, Kir21 block, KCNK9 block)
CCCNC(=O)COC(=O)/C=C/c1ccc2c(c1)OCO2	none
Cc1cccc(N2CCN(C(=O)c3ccc4nc(-c5ccco5)c(-c5ccco5)nc4c3)CC2C)c1 (configuration not stated)	KCNK9 block -8.78 | KCNK9 inh conf 45.0% | Kir21 sel inactive | HEK293 Tl ctr inactive
COC(=O)c1ccccc1NC(=O)C1CCN(C(=O)c2ccc(OC)cc2)CC1	none | KCNK9 inh conf inactive | Kir21 sel inactive | HEK293 Tl ctr inactive
O=[N+]([O-])c1ccc(Sc2ncccn2)c([N+](=O)[O-])c1	none
O=C(OCC(=O)N1CCc2ccccc21)c1c2c(nc3ccccc13)CCCC2	KCNK9 block -13 | KCNK9 inh conf 53% | Kir21 sel inactive | HEK293 Tl ctr inactive
NC(=O)CSc1nnnn1-c1ccc(OC(F)(F)F)cc1	none
Cc1nn2c(N3CCN(c4ccccn4)CC3)cc(C(C)C)nc2c1-c1ccccc1	KCNK9 block -12 | KCNK9 inh conf 63% | Kir21 sel inactive | HEK293 Tl ctr 38%
O=C(c1cnn2c(C(F)F)cc(-c3ccccc3)nc12)N1CCOCC1	none
COc1ccccc1-c1sc2ccccc2c1-c1ccc2c(c1)OCO2	none
CC(CNC(=O)c1cc(COc2ccc3ncccc3c2)on1)c1ccccc1 (configuration not stated)	none
COc1ccc(N=C(c2ccccc2)c2c(C)[nH]n(-c3ccccc3)c2=O)c(OC)c1	KCNQ1 block 6 | KCNK9 inh conf inactive | Kir21 sel inactive | HEK293 Tl ctr 32%
Cc1cccnc1NC(=O)C1CCN(S(=O)(=O)c2c(C)noc2/C=C/c2ccco2)CC1	none | KCNK9 inh conf inactive | Kir21 sel inactive | HEK293 Tl ctr inactive
COc1cc(C2=NOC(C(=O)NCc3cccnc3)C2)cc(OC)c1OC (configuration not stated)	KCNK9 block -8.64 | KCNK9 inh conf 26.5% | Kir21 sel inactive | HEK293 Tl ctr inactive
Cc1cc(/C=C2\C(=N)N3C(SCc4ccccc4)=NSC3=NC2=O)c(C)n1Cc1ccccc1	none
CC1Cc2ccccc2N1C(=O)CN1CCc2ccccc2C1 (configuration not stated)	none | KCNK9 inh conf inactive | Kir21 sel inactive | HEK293 Tl ctr inactive
